Data on 12 compounds can be found in paper PMC368434 (BMC Gastroenterology, 2004).

One may read the IC50 as the concentration at which inhibition is half-maximal. As a reminder, the Ki is a dissociation constant, usually derived from enzyme kinetics or from competition with a known ligand.

The target in data set [1] is pig gastric microsomal H,K-ATPase (Sus scrofa, UniProt P19156). Put plainly: H,K-ATPase assay. Type of data set: biochemical. As to conditions: for Attenuation of H,K-ATPase activity: non-physiological concentrations greater than 10^-7 M (up to 1 μM); for Inhibitory activity against H,K-ATPase: physiological concentrations (10^-9–10^-8 M).
The test system of the next data set is rat. As to conditions: cited from earlier work.
The next data set concerns cats. As to conditions: cited from earlier work.
The test system of a further data set is rat stomach and blood. As to conditions: cited from earlier work.
The test system of another data set is gastric damage. As to conditions: up to 100 mg/kg/d p.o., rat; cited from earlier work.
Another data set relates to guinea-pig ileum. As to conditions: cited from earlier work.
For another data set, the system named is dogs. As to conditions: cited from earlier work.
In data set [2] the test system is IL-8 secretion by human gastric adenocarcinoma (AGS) cells. Put plainly: IL-8 secretion by AGS cells. The note with it: 24 h, read-out: IC50, inhibition of baseline IL-8 secretion. Type of data set: cell-based. A digest of the protocol: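 AGS cells in Ham's F-12 with 10% FBS and antibiotics (37°C, 5% CO2), passages 42–56. Seeded at 50,000 cells/100 μl/well and attached 18 hr, then exposed to test compound with or without IL-1β (1 ng/ml) for 24 hr. Medium IL-8 measured by ELISA. Solvent controls included, solvents <1% final. Triplicates, ≥3 experiments; IC50 from three-parameter logistic fit.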

The test system of data set [3] is bacteria or mammalian cells; rat bone marrow cells. As to conditions: cited from earlier work.
For data set [4] the following is noted: 14C-labeled ML 3000, rats; cited from earlier work.
In data set [5] the test system is rabbit gastric parietal cells. Put plainly: Acid accumulation assay. Type of data set: cell-based. The note with it: up to concentrations of 10^-4 M (data not shown).
The test system of a further data set is gastric H,K-ATPase. The note with it: cited from earlier work; for IC50: read-out: IC50, gastric proton pump activity.

Chain of pig gastric microsomal H,K-ATPase (P19156 2-1034 limits assumed): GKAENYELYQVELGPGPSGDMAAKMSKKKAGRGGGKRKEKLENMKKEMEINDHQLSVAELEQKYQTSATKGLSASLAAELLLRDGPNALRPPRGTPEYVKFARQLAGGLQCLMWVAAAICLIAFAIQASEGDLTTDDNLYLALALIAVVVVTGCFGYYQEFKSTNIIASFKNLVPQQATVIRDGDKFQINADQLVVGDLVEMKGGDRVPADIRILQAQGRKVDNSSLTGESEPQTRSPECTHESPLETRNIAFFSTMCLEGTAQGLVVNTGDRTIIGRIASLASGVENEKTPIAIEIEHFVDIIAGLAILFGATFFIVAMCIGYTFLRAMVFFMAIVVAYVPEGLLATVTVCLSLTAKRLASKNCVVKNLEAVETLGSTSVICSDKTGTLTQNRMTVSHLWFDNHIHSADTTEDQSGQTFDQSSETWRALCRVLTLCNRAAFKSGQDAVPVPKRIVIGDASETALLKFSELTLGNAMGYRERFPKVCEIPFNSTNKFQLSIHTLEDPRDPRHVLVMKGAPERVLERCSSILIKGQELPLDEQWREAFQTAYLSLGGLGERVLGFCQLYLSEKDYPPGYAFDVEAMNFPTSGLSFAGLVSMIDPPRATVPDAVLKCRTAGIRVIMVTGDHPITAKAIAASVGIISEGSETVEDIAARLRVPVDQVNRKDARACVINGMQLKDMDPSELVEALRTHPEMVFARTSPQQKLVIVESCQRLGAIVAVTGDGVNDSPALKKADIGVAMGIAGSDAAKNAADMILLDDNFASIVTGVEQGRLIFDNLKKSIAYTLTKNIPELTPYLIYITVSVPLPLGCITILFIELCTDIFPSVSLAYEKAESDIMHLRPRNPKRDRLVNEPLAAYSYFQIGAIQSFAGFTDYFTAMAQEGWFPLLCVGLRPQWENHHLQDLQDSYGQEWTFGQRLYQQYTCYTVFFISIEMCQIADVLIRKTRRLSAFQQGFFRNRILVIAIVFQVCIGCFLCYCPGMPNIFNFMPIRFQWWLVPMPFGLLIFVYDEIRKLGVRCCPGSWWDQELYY
Chain of pig gastric microsomal H,K-ATPase (P18434 whole entry partner): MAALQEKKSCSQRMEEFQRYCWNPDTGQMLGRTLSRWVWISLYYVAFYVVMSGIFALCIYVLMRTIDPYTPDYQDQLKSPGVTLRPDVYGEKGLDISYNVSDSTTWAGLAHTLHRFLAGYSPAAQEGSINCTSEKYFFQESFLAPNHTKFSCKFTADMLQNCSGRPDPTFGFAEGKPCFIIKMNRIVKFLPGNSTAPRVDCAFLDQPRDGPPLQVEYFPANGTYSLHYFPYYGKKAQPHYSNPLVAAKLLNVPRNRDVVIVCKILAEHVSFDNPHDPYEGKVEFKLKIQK

In [1], `CCCCC/C=C\C/C=C\C/C=C\C/C=C\CCCC(=O)O` [Arachidonic acid] showed an IC50 of 16.7 µM.
Regarding `CCCCC/C=C\C[C@@H](O)/C=C/C=C/C=C\[C@@H](O)CCCC(=O)O` [LTB4, leukotriene B4], in data set [1], the “Attenuation of H,K-ATPase activity” value is on record as “significant attenuation” and the “Inhibitory activity against H,K-ATPase” value was “neither leukotriene showed any inhibitory activity”.
For `CCCCC/C=C\C\C=C/C=C/C=C/[C@@H](SC[C@H](N)C(=O)NCC(=O)O)[C@@H](O)CCCC(=O)O` [LTD4, leukotriene D4], in that order: “significant attenuation” and “neither leukotriene showed any inhibitory activity”.
For the compound `CC1(C)Cc2c(-c3ccccc3)c(-c3ccc(Cl)cc3)c(CC(=O)O)n2C1` [ML 3000, [2,2-dimethyl-6-(4-chlorophenyl)-7-phenyl-2,3-dihydro-1H-pyrrolizine-5-yl]-acetic acid], the “Gastric damage and peristaltic disturbance” value with rat (animal models) was “neither gastric damage nor peristaltic disturbance”. In addition, in the data set with rat, the “Rat locomotor activity or hexobarbital-induced sleep” value is “did not affect”. The “Cardiovascular or respiratory effects” value with rat (rat) and in the data set on dogs was “no cardiovascular or respiratory effects” in each case. Besides, the Urine output result with rat (rats) was “small transient reduction”. Moreover, the Neuromuscular function entry in the data set with cats was “without affect”. Besides, the Gastric mucosal injury entry in the data set with rat stomach and blood is listed as “no gastric mucosal injury”. Further, the “Leukocyte adherence in mesenteric venules” value with rat stomach and blood was “no effect”. The “Gastric prostaglandin E2 synthesis” value in the data set with rat stomach and blood (rat stomach and blood) is “reduces”. Besides, in the data set on rat stomach and blood (rat), the “Inhibition of gastric or blood leukotriene B4 synthesis” value is given as “not detected”. Besides, the Gastric damage entry in the data set on gastric damage is recorded as “no gastric damage”. In the data set on guinea-pig ileum, the Spasmogenic response result is “weak spasmogenic response”. Further, the IC50 was determined as 0.46 µM in [2] and 16.4 µM in [1]. For the same compound, the “Genotoxicity: gene mutation frequencies in bacteria or mammalian cells, unscheduled DNA synthesis, chromosomal aberrations in rat bone marrow cells” value in data set [3] was “no effects”. In addition, in data set [1] (ML 3000 titrated to pHs 2.0 to 7.4 for 30 min, 16.6 μM final concentration), the “Effect of ML 3000 acidification on H,K-ATPase inhibitory profile” value was “no significant effect”. Further, in [1] (dilution from 100 μM to 3.3 μM), the “Reversibility of H,K-ATPase inhibition” value is given as “reversible”. Moreover, the Distribution and excretion result in data set [4] was “enterohepatic circulation and glucuronide conjugation”.
Regarding `CS(=O)(=O)Nc1ccc([N+](=O)[O-])cc1OC1CCCCC1` [NS 398], the “Inhibitory effect on microsomal H,K-ATPase activity” value in [1] (concentrations up to 10^-4 M) is on record as “without inhibitory effects”. For the same compound, the “Effect on acid accumulation by isolated rabbit parietal cells” value in data set [5] is on record as “no effect”.
In turn, `CCCCC[C@H](O)/C=C/[C@H]1[C@H](O)CC(=O)[C@@H]1C/C=C\CCCC(=O)O` [PGE2, prostaglandin E2] returned an IC50 in data set [1] of 15 µM. For the same compound, the “Inhibitory effect on pig gastric H,K-ATPase” value in the data set with gastric H,K-ATPase (pig, previous study) is recorded as “no inhibitory effect”.
For the compound `CC(=O)Oc1ccccc1C(=O)O` [acetyl salicylic acid], the “Inhibitory effect on microsomal H,K-ATPase activity” value in data set [1] (concentrations up to 10^-3 M) is on record as “without inhibitory effects”. The “Effect on acid accumulation by isolated rabbit parietal cells” value in data set [5] was “no effect”.
Turning to `COc1ccc2c(c1)c(CC(=O)O)c(C)n2C(=O)c1ccc(Cl)cc1` [indomethacin], in [1] (concentrations up to 10^-4 M), the “Inhibitory effect on microsomal H,K-ATPase activity” value is reported as “without inhibitory effects”. The Ki at gastric H,K-ATPase (read-out: Ki, inhibition of gastric H,K-ATPase) is 670 µM.
For the compound `Cc1c(OCC(F)(F)F)ccnc1C[S+]([O-])c1nc2ccccc2[nH]1` (centres unmarked) [lansoprazole], on gastric H,K-ATPase, the IC50 is 2.1 µM.
For the compound `COc1ccc2cc([C@H](C)C(=O)O)ccc2c1` [naproxen], the “Inhibitory effect on microsomal H,K-ATPase activity” value in data set [1] (concentrations up to 10^-4 M) is recorded as “without inhibitory effects”.
As for `COC(=O)c1cc2nc([S+]([O-])Cc3ncccc3C)[nH]c2cc1C` (centres unmarked) [picoprazole], the IC50 on gastric H,K-ATPase was 2 µM.
As to `COCCCOc1ccnc(C[S+]([O-])c2nc3ccccc3[nH]2)c1C` (centres unmarked) [rabeprazole], the IC50 on gastric H,K-ATPase was 0.072 µM.
